Assay [1] deals with Serine/threonine-protein kinase pim-2 (Homo sapiens, UniProt Q9P1W9). The assay can be described thus: Inhibition of Pim2 (unknown origin) using luciferase-luciferin based ATP detection reagent by Kinase-Glo assay. The conditions noted are these: read-out: IC50. For orientation: Kinase-Glo reads ATP consumption through a luciferase reaction.
A short description of assay [2]: Growth inhibition of human UM-UC-3 cells after 24 hrs by Clonogenic cell survival assay. Particulars: UMUC3, 24 h. The assay is classed as functional, cell-based. An outline of the steps:
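Two-dimensional colony formation (clonogenic survival) of human UM-UC-3 bladder carcinoma and HSC-3 oral squamous carcinoma cells, assessing the cytostatic effect on colony growth.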

In assay [3] the target is Serine/threonine-protein kinase pim-1 (Homo sapiens, UniProt P11309). The assay is described as follows: Inhibition of Pim1 (unknown origin) using luciferase-luciferin based ATP detection reagent at 1 uM by Kinase-Glo assay.
The target of assay [4] is NT-3 growth factor receptor (Homo sapiens) (UniProt Q16288). The assay can be described thus: Inhibition of TRKC (unknown origin) at 1 uM.
Assay [5] addresses BDNF/NT-3 growth factors receptor (Homo sapiens) (UniProt Q16620). The assay can be described thus: Inhibition of TRKB (unknown origin) at 1 uM.
The target in assay [6] is Tyrosine-protein kinase Lck (Homo sapiens) (UniProt P06239). The assay can be described thus: Inhibition of LCK (unknown origin) at 1 uM.
Assay [7] has as its target T1, Serine/threonine-protein kinase haspin (Homo sapiens) (UniProt Q8TF76).
T1 sequence (whole entry): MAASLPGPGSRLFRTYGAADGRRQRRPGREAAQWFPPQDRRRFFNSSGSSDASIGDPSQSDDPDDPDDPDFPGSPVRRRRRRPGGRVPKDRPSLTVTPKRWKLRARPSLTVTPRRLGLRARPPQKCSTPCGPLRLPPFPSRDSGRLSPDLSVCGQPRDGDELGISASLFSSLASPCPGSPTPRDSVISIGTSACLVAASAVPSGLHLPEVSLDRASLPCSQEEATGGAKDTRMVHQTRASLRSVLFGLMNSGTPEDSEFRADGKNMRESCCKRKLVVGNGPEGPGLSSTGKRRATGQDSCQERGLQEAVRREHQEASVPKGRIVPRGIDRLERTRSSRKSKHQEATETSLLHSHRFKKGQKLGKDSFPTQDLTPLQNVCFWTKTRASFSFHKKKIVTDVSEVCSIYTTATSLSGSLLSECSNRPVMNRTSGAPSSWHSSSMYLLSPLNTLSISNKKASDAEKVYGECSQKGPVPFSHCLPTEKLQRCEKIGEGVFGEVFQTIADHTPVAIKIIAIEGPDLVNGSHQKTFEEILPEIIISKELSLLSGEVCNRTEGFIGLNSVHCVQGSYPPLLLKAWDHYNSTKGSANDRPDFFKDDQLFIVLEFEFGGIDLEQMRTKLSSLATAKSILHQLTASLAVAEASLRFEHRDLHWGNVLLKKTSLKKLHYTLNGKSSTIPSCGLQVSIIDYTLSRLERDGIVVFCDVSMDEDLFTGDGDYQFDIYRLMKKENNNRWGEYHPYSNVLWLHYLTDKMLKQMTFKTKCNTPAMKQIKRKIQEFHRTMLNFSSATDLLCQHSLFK
The assay can be described thus: Inhibition of Haspin (unknown origin) at 1 uM.

The target in assay [8] is T2, Muscle, skeletal receptor tyrosine-protein kinase (Homo sapiens) (UniProt O15146).
T2 sequence (whole entry): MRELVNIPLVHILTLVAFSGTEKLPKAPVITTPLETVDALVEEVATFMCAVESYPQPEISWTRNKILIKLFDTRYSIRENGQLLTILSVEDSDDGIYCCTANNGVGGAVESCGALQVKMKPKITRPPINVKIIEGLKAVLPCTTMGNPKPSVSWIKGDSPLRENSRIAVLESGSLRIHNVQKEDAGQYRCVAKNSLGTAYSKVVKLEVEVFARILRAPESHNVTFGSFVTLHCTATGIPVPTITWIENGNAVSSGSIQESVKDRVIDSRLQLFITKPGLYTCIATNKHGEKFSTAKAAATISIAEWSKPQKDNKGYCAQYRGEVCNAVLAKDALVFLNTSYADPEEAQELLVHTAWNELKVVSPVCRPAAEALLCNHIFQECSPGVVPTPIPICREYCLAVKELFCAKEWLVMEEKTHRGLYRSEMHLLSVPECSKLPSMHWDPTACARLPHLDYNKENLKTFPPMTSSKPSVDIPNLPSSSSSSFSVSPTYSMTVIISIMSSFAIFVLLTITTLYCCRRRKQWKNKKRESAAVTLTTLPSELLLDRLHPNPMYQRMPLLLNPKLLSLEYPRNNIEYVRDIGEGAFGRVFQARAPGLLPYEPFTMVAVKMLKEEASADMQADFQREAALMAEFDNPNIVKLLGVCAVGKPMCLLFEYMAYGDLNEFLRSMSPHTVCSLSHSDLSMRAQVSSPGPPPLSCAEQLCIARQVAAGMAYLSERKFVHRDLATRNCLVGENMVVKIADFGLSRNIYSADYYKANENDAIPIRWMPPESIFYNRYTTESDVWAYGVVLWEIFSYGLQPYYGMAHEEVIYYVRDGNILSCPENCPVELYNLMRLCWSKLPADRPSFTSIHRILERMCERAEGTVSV
The assay is described as follows: Inhibition of MUSK (unknown origin) at 1 uM.

Assay [9] addresses T3, Homeodomain-interacting protein kinase 4 (Homo sapiens) (UniProt Q8NE63).
T3 sequence (whole entry): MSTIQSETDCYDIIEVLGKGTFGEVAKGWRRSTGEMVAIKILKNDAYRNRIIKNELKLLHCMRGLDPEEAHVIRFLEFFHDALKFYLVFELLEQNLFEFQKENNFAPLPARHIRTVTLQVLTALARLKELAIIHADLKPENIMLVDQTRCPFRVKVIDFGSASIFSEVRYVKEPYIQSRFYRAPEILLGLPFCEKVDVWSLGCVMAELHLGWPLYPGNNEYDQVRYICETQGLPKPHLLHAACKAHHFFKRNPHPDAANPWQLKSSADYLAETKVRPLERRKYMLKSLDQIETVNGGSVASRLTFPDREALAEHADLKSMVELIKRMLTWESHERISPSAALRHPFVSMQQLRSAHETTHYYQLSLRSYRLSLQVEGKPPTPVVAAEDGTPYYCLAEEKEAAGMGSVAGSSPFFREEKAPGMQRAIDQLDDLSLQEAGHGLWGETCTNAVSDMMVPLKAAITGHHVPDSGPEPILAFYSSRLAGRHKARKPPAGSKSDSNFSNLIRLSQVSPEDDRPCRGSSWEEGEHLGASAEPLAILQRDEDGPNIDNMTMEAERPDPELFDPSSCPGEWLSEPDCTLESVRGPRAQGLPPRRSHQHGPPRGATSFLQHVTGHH
The assay is described as follows: Inhibition of HIPK4 (unknown origin) at 1 uM.

Assay [10] deals with Homeodomain-interacting protein kinase 2 (Homo sapiens) (UniProt Q9H2X6). The assay can be described thus: Inhibition of HIPK2 (unknown origin) at 1 uM.
Assay [11] concerns the target Tyrosine-protein kinase Fyn (Homo sapiens) (UniProt P06241). The assay is described as follows: Inhibition of FYN (unknown origin) at 1 uM.
Assay [12] has as its target Macrophage colony-stimulating factor 1 receptor (Homo sapiens) (UniProt P07333). The assay is described as follows: Inhibition of FMS (unknown origin) at 1 uM.
The target of assay [13] is Proto-oncogene tyrosine-protein kinase Src (Homo sapiens) (UniProt P12931). The assay is described as follows: Inhibition of c-Src (unknown origin) at 1 uM.

A word on the IC50: it is the concentration at which inhibition is half-maximal. The term EC50 denotes the concentration at which the effect is half-maximal. Read a low EC50 as a more potent agent. As a reminder, the inhibition is the drop in the measured response relative to a control, in per cent.

A value given as a limit tells only on which side of the number the result lay.

Chain of NT-3 growth factor receptor (Homo sapiens) (Q16288 32-839 limits assumed): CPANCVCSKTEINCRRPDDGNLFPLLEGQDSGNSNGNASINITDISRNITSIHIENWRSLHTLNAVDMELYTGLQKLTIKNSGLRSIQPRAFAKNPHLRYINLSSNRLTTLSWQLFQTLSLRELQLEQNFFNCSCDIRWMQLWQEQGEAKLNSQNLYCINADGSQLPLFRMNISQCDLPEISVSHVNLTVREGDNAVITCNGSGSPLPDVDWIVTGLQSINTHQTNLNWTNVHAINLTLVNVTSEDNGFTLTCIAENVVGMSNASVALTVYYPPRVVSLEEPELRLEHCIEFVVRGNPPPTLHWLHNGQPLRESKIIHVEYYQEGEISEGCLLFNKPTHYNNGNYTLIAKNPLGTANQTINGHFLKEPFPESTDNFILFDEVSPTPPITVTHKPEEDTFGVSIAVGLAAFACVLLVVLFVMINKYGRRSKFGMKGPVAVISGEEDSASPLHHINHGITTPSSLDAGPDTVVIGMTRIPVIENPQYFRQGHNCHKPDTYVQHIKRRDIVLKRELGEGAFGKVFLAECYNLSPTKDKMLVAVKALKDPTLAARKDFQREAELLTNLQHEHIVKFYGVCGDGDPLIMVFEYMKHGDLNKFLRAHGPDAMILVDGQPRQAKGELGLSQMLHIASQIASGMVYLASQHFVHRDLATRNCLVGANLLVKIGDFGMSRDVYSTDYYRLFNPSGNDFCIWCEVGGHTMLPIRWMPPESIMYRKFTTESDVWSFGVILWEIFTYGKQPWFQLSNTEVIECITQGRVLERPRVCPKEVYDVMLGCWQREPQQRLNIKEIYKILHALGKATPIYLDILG
Chain of BDNF/NT-3 growth factors receptor (Homo sapiens) (Q16620 32-822 limits assumed): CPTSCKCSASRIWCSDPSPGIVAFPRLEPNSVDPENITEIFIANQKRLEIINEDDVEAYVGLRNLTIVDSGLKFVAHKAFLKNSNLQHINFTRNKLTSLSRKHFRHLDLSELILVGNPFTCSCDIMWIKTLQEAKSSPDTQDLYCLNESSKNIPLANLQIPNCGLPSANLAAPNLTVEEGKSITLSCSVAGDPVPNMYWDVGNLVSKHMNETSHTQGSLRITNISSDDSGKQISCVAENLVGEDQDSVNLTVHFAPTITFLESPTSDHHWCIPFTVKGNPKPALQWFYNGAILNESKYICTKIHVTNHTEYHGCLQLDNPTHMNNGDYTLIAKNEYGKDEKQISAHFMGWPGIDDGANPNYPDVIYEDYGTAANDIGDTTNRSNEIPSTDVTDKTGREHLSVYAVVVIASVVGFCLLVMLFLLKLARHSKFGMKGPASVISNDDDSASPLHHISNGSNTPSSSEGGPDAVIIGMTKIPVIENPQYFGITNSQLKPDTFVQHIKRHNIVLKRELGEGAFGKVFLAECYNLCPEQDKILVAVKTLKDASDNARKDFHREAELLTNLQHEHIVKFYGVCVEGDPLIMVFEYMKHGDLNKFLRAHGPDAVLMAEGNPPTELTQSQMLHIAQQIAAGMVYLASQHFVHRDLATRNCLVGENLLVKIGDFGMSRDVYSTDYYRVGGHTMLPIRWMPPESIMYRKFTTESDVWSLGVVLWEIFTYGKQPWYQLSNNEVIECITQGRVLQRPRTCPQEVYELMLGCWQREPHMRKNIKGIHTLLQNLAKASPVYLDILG
Chain of Serine/threonine-protein kinase pim-1 (P11309 whole entry, looked up): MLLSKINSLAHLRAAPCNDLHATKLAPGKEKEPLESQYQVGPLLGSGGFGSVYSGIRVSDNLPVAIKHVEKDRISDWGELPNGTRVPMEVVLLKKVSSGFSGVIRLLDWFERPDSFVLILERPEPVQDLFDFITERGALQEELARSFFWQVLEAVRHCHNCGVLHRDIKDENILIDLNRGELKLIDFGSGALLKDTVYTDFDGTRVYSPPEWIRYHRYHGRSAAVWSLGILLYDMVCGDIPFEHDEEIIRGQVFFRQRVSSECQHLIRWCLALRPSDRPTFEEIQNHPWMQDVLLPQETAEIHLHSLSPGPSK
Chain of Tyrosine-protein kinase Lck (Homo sapiens) (P06239 2-509 limits assumed): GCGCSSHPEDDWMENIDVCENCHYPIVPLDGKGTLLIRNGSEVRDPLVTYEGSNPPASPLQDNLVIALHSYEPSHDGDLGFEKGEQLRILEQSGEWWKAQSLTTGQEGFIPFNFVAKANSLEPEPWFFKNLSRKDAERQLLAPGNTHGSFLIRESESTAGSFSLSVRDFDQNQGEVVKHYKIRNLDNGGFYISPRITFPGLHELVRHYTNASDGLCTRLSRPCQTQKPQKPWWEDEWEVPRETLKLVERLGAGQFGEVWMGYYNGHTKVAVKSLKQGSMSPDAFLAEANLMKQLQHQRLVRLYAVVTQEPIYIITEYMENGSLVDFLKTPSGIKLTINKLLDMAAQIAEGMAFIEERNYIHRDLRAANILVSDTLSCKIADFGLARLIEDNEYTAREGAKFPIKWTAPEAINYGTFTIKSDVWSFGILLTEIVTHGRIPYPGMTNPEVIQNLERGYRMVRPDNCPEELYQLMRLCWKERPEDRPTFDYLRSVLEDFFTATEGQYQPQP
Chain of Serine/threonine-protein kinase pim-2 (Q9P1W9 whole entry): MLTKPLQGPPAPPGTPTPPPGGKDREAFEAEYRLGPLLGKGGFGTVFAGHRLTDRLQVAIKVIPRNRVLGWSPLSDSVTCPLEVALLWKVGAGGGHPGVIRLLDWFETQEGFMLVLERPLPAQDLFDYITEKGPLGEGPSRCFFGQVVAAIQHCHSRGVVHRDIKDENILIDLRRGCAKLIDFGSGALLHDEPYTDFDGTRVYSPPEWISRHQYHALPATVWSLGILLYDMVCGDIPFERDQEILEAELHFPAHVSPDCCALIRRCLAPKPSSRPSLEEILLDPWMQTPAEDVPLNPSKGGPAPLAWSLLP
Chain of Tyrosine-protein kinase Fyn (Homo sapiens) (P06241 2-537 limits assumed): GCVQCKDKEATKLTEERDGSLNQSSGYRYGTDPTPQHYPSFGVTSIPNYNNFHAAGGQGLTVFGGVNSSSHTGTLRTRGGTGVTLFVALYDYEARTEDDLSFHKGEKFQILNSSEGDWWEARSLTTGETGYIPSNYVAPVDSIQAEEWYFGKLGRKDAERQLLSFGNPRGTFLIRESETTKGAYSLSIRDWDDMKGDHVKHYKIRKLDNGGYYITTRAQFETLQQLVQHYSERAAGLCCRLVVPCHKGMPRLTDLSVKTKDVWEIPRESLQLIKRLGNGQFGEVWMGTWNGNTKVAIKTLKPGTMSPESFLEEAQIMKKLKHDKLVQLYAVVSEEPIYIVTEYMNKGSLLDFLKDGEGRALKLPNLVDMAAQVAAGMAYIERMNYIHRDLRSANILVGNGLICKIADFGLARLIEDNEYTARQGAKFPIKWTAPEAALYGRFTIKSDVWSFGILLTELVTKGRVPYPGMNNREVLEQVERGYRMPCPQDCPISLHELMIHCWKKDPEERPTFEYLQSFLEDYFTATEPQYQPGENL
Chain of Macrophage colony-stimulating factor 1 receptor (Homo sapiens) (P07333 whole entry): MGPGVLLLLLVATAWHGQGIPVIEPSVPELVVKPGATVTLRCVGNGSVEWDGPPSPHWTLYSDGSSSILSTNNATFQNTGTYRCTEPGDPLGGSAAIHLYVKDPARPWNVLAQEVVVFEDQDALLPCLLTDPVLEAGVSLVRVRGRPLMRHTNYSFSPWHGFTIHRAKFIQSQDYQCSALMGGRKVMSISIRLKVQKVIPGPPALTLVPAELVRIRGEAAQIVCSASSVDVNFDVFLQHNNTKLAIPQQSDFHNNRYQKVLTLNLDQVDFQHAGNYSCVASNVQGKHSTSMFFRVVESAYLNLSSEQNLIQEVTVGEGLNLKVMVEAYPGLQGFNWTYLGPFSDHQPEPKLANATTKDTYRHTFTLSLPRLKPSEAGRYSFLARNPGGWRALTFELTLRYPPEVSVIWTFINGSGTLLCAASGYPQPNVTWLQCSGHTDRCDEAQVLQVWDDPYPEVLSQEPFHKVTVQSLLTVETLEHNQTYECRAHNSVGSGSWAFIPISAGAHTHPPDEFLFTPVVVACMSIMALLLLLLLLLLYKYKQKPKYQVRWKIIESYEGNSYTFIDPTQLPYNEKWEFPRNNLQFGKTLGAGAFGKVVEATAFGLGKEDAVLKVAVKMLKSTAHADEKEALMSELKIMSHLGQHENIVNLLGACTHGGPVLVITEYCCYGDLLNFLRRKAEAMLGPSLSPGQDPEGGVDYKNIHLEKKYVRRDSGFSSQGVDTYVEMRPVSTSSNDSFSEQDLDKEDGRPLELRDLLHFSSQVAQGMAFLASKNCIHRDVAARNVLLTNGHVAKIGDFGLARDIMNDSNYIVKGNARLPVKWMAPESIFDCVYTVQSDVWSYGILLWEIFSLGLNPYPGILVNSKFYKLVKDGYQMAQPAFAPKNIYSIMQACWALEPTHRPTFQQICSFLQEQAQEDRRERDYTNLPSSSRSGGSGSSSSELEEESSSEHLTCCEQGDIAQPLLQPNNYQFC
Chain of Proto-oncogene tyrosine-protein kinase Src (Homo sapiens) (P12931 2-536 limits assumed): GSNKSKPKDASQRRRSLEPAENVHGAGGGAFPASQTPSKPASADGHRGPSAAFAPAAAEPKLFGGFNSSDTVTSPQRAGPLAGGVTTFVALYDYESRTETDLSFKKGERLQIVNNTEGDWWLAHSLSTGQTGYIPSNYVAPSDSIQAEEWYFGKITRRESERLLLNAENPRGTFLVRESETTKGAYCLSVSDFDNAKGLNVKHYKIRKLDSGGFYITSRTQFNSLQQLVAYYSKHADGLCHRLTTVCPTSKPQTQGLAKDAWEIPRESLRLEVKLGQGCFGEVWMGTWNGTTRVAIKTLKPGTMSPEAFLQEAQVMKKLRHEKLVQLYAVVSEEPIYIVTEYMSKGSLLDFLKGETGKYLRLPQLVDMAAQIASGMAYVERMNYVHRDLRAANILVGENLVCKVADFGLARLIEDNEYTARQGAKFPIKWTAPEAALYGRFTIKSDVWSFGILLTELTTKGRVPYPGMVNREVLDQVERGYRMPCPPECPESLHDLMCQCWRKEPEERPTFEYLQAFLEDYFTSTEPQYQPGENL

Turning to `CC(C)(O)[C@H]1CC[C@H](Nc2ccn3ncc(-c4cccc(Cl)c4)c3n2)CC1`, the IC50 in assay [1] was 228 nM. In addition, the 50% effective concentration (EC50) in [2] came out at 914 nM. For the same compound, the inhibition is above 98% in assay [3]; 96% in assay [4]; above 90% in assay [5]; above 80% in [6]; above 80% in [7]; above 80% in assay [8]. The inhibition in assay [9] is above 80%; in assay [10], above 50%; in assay [11], above 50%; in assay [12] it was above 50%; in assay [13], above 50%.

Values taken from ChEMBL document CHEMBL3351833, “Synthesis and Biological Evaluation of Pyrazolo[1,5-a]pyrimidine Compounds as Potent and Selective Pim-1 Inhibitors” (ACS Med Chem Lett, 2015).
